From ChEMBL document CHEMBL1131058, “Studies on quinazolines and 1,2,4-benzothiadiazine 1,1-dioxides. 8.1, 2 synthesis and pharmacological evaluation of tricyclic fused quinazolines and 1,2,4-benzothiadiazine 1,1-dioxides as potential alpha1-adrenoceptor antagonists” (J Med Chem, 1998)

Columns and labels:
[1] = target: T1, 5-hydroxytryptamine receptor 1A (Rattus norvegicus, UniProt P19327); experiment: Compound is evaluated for binding affinity towards 5-hydroxytryptamine 1A receptor using [3H]-8-OH- -DPAT in rat brain cortex; assay type: tissue-based
T1 sequence (P19327 whole entry): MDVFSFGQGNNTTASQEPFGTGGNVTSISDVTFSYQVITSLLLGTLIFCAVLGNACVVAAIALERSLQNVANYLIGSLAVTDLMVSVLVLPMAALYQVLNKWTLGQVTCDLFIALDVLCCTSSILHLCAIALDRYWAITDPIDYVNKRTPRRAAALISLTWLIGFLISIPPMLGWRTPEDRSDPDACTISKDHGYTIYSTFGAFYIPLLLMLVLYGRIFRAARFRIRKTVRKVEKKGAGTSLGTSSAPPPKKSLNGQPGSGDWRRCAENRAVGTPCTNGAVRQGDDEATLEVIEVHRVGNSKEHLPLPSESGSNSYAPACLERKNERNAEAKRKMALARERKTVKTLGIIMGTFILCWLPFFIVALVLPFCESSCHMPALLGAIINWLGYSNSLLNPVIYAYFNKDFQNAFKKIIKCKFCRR
How it was run: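 Contract radioligand competition binding. Sources: 5-HT1 and 5-HT1A in rat brain cortex; 5-HT2 and σ2 in rat brain; σ in guinea pig brain; D2, rhD2 and rhD3 in CHO cells with [³H]spiperone; H1 in guinea pig lung with [³H]pyrilamine. Inhibition constants reported; no constant given where inhibition at 10 µM was below 50%.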

D(2) dopamine receptor = D(2) dopamine receptor (Homo sapiens, UniProt P14416); experiment: Compound is evaluated for binding affinity towards recombinant human Dopamine receptor D2 using [3H]spiperone in CHO cells at 10 uM; assay type: cell-based
How it was run: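 Single-concentration screen at 10 µM in contract radioligand binding assays. Records whether inhibition of specific radioligand binding stayed below 50%.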

[2] = target: T2, Alpha-2A adrenergic receptor (Homo sapiens, UniProt P08913); experiment: Compound is evaluated for binding affinity towards Alpha-2A adrenergic receptor using [3H]MK912
T2 sequence (P08913 whole entry): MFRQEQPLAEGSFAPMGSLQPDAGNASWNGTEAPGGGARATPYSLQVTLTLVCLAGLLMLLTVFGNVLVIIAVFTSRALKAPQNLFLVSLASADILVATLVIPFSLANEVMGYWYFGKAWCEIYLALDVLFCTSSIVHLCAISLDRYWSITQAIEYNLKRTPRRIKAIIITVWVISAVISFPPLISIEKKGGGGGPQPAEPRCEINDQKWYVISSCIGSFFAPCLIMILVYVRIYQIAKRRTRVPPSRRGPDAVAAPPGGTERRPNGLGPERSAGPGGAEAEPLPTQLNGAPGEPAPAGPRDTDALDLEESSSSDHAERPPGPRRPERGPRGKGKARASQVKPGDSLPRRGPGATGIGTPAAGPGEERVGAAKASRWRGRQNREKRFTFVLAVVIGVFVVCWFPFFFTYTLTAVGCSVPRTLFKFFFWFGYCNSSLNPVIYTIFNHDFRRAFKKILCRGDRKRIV

[3] = target: T3, Adrenergic receptor alpha-2 (Rattus norvegicus, UniProt P22086+P19328+P22909); experiment: Displacement of clonidine from Alpha-2 adrenergic receptor in rat brain cortex; assay type: tissue-based
T3 sequence (P22086 whole entry): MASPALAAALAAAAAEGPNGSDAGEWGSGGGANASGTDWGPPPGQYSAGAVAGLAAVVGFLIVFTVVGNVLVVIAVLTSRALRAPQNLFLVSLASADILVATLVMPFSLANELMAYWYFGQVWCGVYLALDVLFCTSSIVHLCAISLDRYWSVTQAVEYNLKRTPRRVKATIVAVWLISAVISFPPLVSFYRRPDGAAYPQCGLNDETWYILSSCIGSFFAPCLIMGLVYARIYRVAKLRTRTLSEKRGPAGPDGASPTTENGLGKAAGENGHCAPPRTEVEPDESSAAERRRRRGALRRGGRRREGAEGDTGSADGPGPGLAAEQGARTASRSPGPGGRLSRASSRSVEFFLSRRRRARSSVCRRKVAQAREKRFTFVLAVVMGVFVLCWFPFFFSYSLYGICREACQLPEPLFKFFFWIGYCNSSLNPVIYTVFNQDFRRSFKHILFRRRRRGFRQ
T3 sequence (P19328 whole entry): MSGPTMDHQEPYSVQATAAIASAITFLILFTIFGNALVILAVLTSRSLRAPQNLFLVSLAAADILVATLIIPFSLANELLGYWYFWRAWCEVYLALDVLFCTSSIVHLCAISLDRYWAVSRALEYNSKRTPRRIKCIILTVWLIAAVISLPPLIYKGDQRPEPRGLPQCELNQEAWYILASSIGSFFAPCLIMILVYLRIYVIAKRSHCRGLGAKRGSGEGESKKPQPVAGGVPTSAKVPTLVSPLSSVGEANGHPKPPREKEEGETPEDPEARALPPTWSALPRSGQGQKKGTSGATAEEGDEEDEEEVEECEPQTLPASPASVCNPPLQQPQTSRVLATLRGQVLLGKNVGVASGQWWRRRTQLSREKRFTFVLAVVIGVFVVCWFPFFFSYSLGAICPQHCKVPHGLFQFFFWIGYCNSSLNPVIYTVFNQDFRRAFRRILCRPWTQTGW
T3 sequence (P22909 whole entry): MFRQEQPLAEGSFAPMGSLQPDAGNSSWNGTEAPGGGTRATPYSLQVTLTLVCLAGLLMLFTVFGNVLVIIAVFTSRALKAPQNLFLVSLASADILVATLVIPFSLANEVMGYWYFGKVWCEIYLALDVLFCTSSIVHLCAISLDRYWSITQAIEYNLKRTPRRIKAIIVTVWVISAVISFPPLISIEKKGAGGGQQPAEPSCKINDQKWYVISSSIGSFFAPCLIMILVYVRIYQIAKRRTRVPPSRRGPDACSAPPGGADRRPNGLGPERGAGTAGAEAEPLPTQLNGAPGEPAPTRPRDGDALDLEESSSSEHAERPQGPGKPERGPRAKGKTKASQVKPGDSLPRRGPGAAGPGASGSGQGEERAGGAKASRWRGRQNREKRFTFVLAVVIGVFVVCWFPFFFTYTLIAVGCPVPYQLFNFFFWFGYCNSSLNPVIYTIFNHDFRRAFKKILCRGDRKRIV
How it was run: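 α2 competition binding run in triplicate with 1 nM [³H]clonidine plus 10 mM MgCl₂ in Tris pH 7.4, 30 min at room temperature. Test compounds at 1-100 µM. Nonspecific binding defined with 10 µM clonidine. Membranes collected on GF/B filters and washed twice with cold Tris. Protein 300-400 µg per assay. Ki given as mean ± SEM of 3-6 experiments.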

Chain of D(2) dopamine receptor (P14416 whole entry): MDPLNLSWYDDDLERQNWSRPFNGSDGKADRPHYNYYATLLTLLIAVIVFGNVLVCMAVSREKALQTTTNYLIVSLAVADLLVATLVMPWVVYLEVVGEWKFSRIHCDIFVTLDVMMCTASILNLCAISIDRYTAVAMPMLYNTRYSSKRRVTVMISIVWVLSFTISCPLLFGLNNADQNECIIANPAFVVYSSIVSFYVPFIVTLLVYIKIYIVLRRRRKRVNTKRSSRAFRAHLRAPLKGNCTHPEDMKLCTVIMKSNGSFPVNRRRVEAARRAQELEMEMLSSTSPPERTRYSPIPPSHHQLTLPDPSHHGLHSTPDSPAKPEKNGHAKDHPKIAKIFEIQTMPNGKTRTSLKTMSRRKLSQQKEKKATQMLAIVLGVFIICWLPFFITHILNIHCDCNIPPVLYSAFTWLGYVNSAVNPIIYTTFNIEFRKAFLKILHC

With `COc1ccccc1N1CCN(CC2CN3C(=O)Nc4ccccc4C3=N2)CC1` (centres undefined) the Ki [1] was 238 nM, the inhibition (D(2) dopamine receptor) was less than 50% and the Ki [2] was 547 nM.
`COc1ccccc1N1CCN(C[C@H]2CN=C3c4ccccc4N=C(SC)N32)CC1` was tested, and the Ki [2] was 872 nM.
`COc1ccccc1N1CCN(Cc2cnc3c4ccccc4nc(O)n23)CC1` was tested, and the Ki [1] was 4000 nM, the Ki [3] was 7830 nM and the inhibition (D(2) dopamine receptor) was less than 50%.
`Oc1nc2ccccc2c2ncc(CN3CCN(c4ccccc4Cl)CC3)n12` gave a Ki [3] of 2720 nM and an inhibition (D(2) dopamine receptor) of less than 50%.
`COc1ccccc1N1CCN(CC2CN=C3c4ccccc4N=C(SC)N32)CC1` (centres undefined) showed a Ki [1] of 237 nM.
`COc1ccccc1N1CCN(C[C@@H]2CN=C3c4ccccc4N=C(SC)N32)CC1` showed a Ki [2] of 3000 nM.
Work on `COc1ccccc1N1CCN(Cc2cn3c(O)nc4ccccc4c3n2)CC1` yielded a Ki [3] of 6760 nM and an inhibition (D(2) dopamine receptor) of less than 50%.
Work on `COc1ccccc1N1CCN(C[C@H]2CN=C3c4ccccc4NC(=O)N32)CC1` yielded a Ki [2] of 444 nM.
